From PubChem BioAssay
A selection: hits, their analogues and other compounds. The true share with any hit is near 2.3%.
GSTO1 counter: counter-screen for RBBP9 inhibitors: inhibitors of human GSTO1. P78417. recombinant GSTO1, activity-based probe fluorescence polarization. inhibition, % at 5.96 µM. 300,000 compounds, 1.1% hits. AID 1974;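 active = inhibition above the campaign mean inhibition plus 3 SD, cut at about 35% in these data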;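 also: 0% = GSTO1-1 with DMSO and 100% = wells lacking GSTO1-1 enzyme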
PAD4 inh: blocks human protein arginine deiminase 4; AID 485272; recombinant PAD4, RCA probe fluorescence polarization; 330,000 compounds, 0.41% hits; inhibition, % at 6.36 µM; Q9UM07;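 active = percent inhibition above a cutoff equal to the mean of all tested compounds plus 3 SD, cut at about 15% in these data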;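 also: 0% = PAD4 with RCA probe and DMSO and 100% = probe without PAD4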
Target sequence (Q9UM07 whole entry, looked up): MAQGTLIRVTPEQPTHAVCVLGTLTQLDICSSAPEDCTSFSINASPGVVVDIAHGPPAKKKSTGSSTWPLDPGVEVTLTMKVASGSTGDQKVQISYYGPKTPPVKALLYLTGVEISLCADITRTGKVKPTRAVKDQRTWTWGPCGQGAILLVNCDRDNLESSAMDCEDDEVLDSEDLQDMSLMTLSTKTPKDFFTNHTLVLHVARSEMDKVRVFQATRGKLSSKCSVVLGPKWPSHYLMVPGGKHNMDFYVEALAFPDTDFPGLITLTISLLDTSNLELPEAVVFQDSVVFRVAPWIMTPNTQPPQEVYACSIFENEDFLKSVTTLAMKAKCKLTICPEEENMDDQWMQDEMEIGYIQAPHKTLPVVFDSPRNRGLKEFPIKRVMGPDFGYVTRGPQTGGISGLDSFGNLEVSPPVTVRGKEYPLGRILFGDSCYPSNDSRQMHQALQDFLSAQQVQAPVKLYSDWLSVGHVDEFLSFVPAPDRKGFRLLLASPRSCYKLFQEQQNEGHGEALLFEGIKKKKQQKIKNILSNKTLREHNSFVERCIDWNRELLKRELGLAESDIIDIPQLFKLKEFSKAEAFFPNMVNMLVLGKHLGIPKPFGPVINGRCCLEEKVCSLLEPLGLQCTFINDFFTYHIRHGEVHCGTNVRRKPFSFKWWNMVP
PME-1 inh: PME-1 (human) inhibition; Q9Y570; 320,000 compounds, 0.53% hits; recombinant PME-1, FP-Rh probe fluorescence polarization; inhibition, % at 5.9 µM;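 active = inhibition above the campaign mean of all compounds plus 3 SD, cut at about 26% in these data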;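 also: competitive labeling of PME-1 active site by serine hydrolase directed probe; 0% = PME-1 with DMSO and 100% = wells lacking PME-1 enzyme; inhibitors block probe labeling so polarization falls and inhibition rises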
PRMT1 inh: PRMT1 (human) inhibition, primary screen | 370,000 compounds, 1.3% hits | inhibition, % at 2.79 µM | recombinant PRMT1, activity-based probe fluorescence polarization | Q99873;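 active = inhibition above about 21% made by adding two undisclosed values, limit read from the data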
Fam108B counter: blocks mouse Fam108B hydrolase in RBBP9 counter-screen; recombinant Fam108B, FP-Rh probe fluorescence polarization; inhibition, % at 9.51 µM; 300,000 compounds, 0.33% hits;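 active = inhibition above the screen mean inhibition plus 3 SD, computed separately per campaign, cut at about 18% in these data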;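 also: inhibitors lower polarization as less probe binds the enzyme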
RBBP9 inhibitor: inhibitors of human serine hydrolase RBBP9 | 220,000 compounds, 0.2% hits | AID 1515 | recombinant RBBP9, FP-Rh probe fluorescence polarization | inhibition, % at 7.94 µM;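 active = inhibition above the campaign mean of all tested compounds plus 3 SD, cut at about 14% in these data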;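 also: plate controls were DMSO wells with RBBP9 for no effect and wells lacking RBBP9 protein for full effect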
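Material: RBBP9 protein. Amount: RBBP9 at 2.5 µM in dispensed solution, before mixing. Schedule: 30 min then 45 min, 25 °C. Medium: Tris buffer pH 8.0, NaCl, Pluronic. Measured by: fluorescence polarization. Measure: percent inhibition from mP, scaled between DMSO and no-protein wells. Replication: one well per compound.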
PRMT1 confirm: confirmation of human PRMT1 inhibitors | shares compounds with PRMT1 inh | recombinant His-PRMT1, activity-based probe fluorescence polarization | inhibition, % at 2.79 µM | 3,300 compounds, 42% hits;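 active = mean inhibition across replicates above the hit cutoff derived for the earlier primary screen, cut at about 22% in these data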
* hit, by the source's call; . = no result given.

SMILES	GSTO1 counter	PAD4 inh	PME-1 inh	PRMT1 inh	Fam108B counter	RBBP9 inhibitor	PRMT1 confirm
COc1ccccc1Nc1n[nH]c(=S)s1	12	6	-7	47*	-6	6	8
CCOC(=O)C1=C(O)/C(=C\c2ccc(CNC(=O)C(=O)Nc3ccccc3)o2)N=C1C	16	-1	3	34*	6	-6	23*
CC(C)CC1=NN2C(=N)/C(=C\c3coc4ccccc4c3=O)C(=O)N=C2S1	.	.	.	34*	.	-11	48*
N#CC1=C(N)n2c(s/c(=C\c3ccco3)c2=O)=C(C#N)C1c1ccco1 (stereo not drawn)	18	-1	-11	41*	9	-10	17
Cc1ccc(S(=O)(=O)n2nc(C)c(S(=O)(=O)N3CCOCC3)c2C)cc1	-4	4	0	1	-1	.	.
C=C1C(=O)[C@]23C[C@H]1CC[C@H]2[C@]1(C)[C@@H](OC(C)=O)CC[C@@](C)(C(=O)O)[C@H]1C[C@@H]3OC(C)=O	.	.	.	0	.	.	.
COC(=O)[C@]12C[C@H](CC(=O)NCc3cccs3)C(=O)N(Cc3ccco3)C1=C[C@H](C1CCCC1)O[C@@H]2C	.	.	.	-5	.	.	.
CCOc1cc(/C=C2\CCCc3c2nc2ccccc2c3C(=O)O)ccc1OC	9	9	-10	117*	-2	.	0
CCn1c(SCC(=O)Nc2ccc3c(c2)c2ccccc2n3CC)nnc1-c1ccco1	23	-6	9	43*	9	-8	26*
Cc1cc(C)c(S(=O)(=O)NCc2ccccn2)cc1C	4	-2	-9	4	-2	.	.
COc1cccc(-c2nc(SC)nc3sc(C(=O)NC(C)(C)C)c(N)c23)c1	1	-3	-2	25*	-6	.	0
O=C1NC(c2cccc(Br)c2)=N/C1=C\c1ccco1	5	-1	6	12	1	3	.
CC(=O)Nc1ccc(NC(=O)c2cccc3ccccc23)cc1	17	0	2	1	4	.	.
c1cc2c(cc1-c1csc(NNC3=NCCCCC3)n1)OCCO2	20	-2	8	75*	7	5	24*
O=C1NN(c2ccccc2)C(=O)/C1=C\c1cccc(OC(=O)c2cccs2)c1	6	-2	9	5	4	-2	.
Oc1ccc(CNc2cccnc2)c2cccnc12	.	.	.	39*	.	.	34*
CC(=Nc1ccccc1O)c1sc2ccccc2c1O	10	2	3	34*	17	1	25*
O=c1c(Cc2ccccc2)c(O)nc2n1CCCS2	6	-4	-4	0	-4	-4	.
O=C(O)c1cccc(-n2cccc2/C=N/O)c1	4	-4	-3	0	2	-1	.
CC(C)c1ccc(/C=C/C(=O)Nc2nn[nH]n2)cc1	-2	-6	-2	.	1	-11	.
COc1ccc(N2C(=O)CC(n3cnc4ccccc43)C2=O)cc1 (stereo not drawn)	2	-2	-5	5	1	-1	.
CC1=NOC(=O)/C1=C\c1ccc(-c2ccc(Br)cc2)o1	.	.	.	10	.	6	.
CCN1CCN(C(=S)c2ccc(OCC(=O)NCc3ccccc3)cc2)CC1	0	-1	2	27*	1	-1	38*
O=c1c2ccccc2nnn1CSc1nc2ccccc2[nH]1	3	-6	-6	-1	7	-10	.
Cc1ccccc1N/N=C/c1sc(=O)n(Cc2cccc(C(=O)O)c2)c1Cl	24	-2	16	75*	15	6	5
SMILES	GSTO1 counter	PAD4 inh	PME-1 inh	PRMT1 inh	Fam108B counter	RBBP9 inhibitor	PRMT1 confirm
Cn1cnc(S(=O)(=O)Nc2ccccc2N2CCOCC2)c1	-10	-4	-8	0	-3	-4	.
Cc1ccc(N2C(=O)CC(Sc3ccccc3C(=O)O)C2=O)cc1C (stereo not drawn)	7	10	-2	62*	2	-9	21
O=C(NCc1ccc2c(c1)OCO2)c1nc(S(=O)(=O)Cc2ccccc2)ncc1Cl	-10	-4	-7	25*	3	.	17
Cc1cc(C)n2c(Nc3ccc4c(c3)OCCO4)c(-c3cc4ccccc4o3)nc2n1	.	.	.	3	.	.	.
CC(=O)Nc1ccc(SCC(=O)c2cc(C)n(-c3ccccc3F)c2C)cc1	-2	4	1	28*	-7	-6	30*
CCOC(=O)C1CCCN(C2CC(=O)N(c3cccc(C(F)(F)F)c3)C2=O)C1 (stereo not drawn)	3	2	-3	26*	-2	-7	25*
CCc1cc2c(=O)c(-c3nc4ccccc4n3C)c(COCC(=O)O)oc2cc1OC(=O)C(C)(C)C	7	2	8	-1	3	-8	.
CCn1c(C)cs/c1=N\S(=O)(=O)c1ccccc1	2	-1	-4	-1	-1	.	.
O=C1CC(=Nc2ccc([N+](=O)[O-])cc2)NN1c1c(Cl)cc(Cl)cc1Cl	.	.	.	35*	.	.	14
O=C(NCCc1cccs1)C1CC1	-11	2	-5	-6	-1	-5	.
CCCC1CCC2(CCCN2CCOC(=S)Nc2cccc(Cl)c2)CC1 (stereo not drawn)	.	.	.	32*	.	.	30*
CSCCC1NC(=O)N(CC(=O)Nc2c(Cl)cc(Cl)cc2Cl)C1=O (stereo not drawn)	-5	1	-2	1	1	-6	.
Cc1cc2cc(CNC(=O)c3ccc(Br)o3)ccc2n1C	-2	9	0	36*	3	.	5
CCN(CCO)c1nc(SC)nc2c1sc1nc(-c3ccco3)c3c(c12)CCC3	0	-2	-5	.	5	-4	.
COc1ccc(C2=NN(C(=O)COC(=O)c3ccc(S(C)(=O)=O)c([N+](=O)[O-])c3)C(c3ccco3)C2)cc1 (stereo not drawn)	.	2	.	41*	.	.	0
Clc1ccc(-c2cnc3cccnn23)cc1	.	.	.	-1	.	.	.
Clc1ccc(-c2nc3cnccn3c2Nc2ccc3c(c2)OCO3)cc1	3	-3	12	11	16	-2	.
N#CC1=C(N)S[C@@H](C(=O)c2ccc(F)cc2)[C@@H]1c1cccs1	-3	-5	1	35*	0	5	1
CNc1n[nH]c(=S)s1	-1	-2	5	7	-1	-6	.
CCCOc1ccc(-c2nc(=S)[nH][nH]2)cc1	5	5	1	46*	1	-8	12
O=c1c2ccccc2nnn1CCN1CCOCC1	2	-1	-2	-1	1	9	.
O=S(=O)(Nc1ccc2c(c1)OCCO2)c1ccc(F)c(F)c1	2	-5	0	-1	0	.	.
